Measurements of several laboratories.
Each line is one published result; the experiments were not run side by side. ≈ marks a conversion by molar mass, not a printed value.

Compound	organism	assay	system	conditions	measurement	result
C=CCn1c(-c2ccc([N+](=O)[O-])cc2)nc2ccccc21	Enterococcus faecalis	microbial growth, broth dilution	ATCC29212	–	MIC	64 µg/mL
Cc1ccc(C)n1-c1ccc(-c2nnc(S)s2)cc1	Enterococcus faecalis	microbial growth, broth dilution	ATCC14506	18 h	MIC	1 µg/mL
CN(C)N1C(=O)c2ccccc2C1CB1OC(C)(C)C(C)(C)O1 (centres unmarked)	Leishmania major	parasite growth	–	intracellular, amastigote	IC50	94.6 µM
CCc1ccc(-n2cc(CN3CCN(C(=O)c4c(C)nc5cc(C)ccn45)CC3)nn2)cc1	Leishmania major	parasite growth, resazurin	–	72 h, promastigote	IC50	74.6 µM
CC1=NN(CNc2ccc(Cl)cc2)C(=O)C1=NNn1c(-c2ccccc2)nc2ccccc2c1=O	Aspergillus fumigatus	microbial growth, broth dilution	–	–	MIC	51.5 µM
COc1cccc(-n2cc(CN3CCN(C(=O)c4c(C)nc5ccc(Cl)cn45)CC3)nn2)c1	Leishmania major	parasite growth, resazurin	–	72 h, promastigote	IC50	112 µM
Cc1ccc2nc(-c3ccccc3O)[nH]c2c1	Enterococcus faecalis	microbial growth, broth dilution	ATCC29212	–	MIC	64 µg/mL
C[C@@H]1[C@H](O)[C@@H](C)/C=C/C=C/C=C/C=C/C=C/C=C/C=C/[C@H](O[C@@H]2O[C@H](C)[C@@H](O)[C@H](N)[C@@H]2O)C[C@@H]2O[C@](O)(C[C@@H](O)C[C@@H](O)[C@H](O)CC[C@@H](O)C[C@@H](O)CC(=O)O[C@H]1C)C[C@H](O)[C@H]2C(=O)O	Aspergillus fumigatus	microbial growth, resazurin	ATCC204305	–	IC50	1.18 µg/mL
Cc1nc2ccc(Cl)cn2c1C(=O)N1CCN(Cc2cn(-c3ccccc3Cl)nn2)CC1	Leishmania major	parasite growth, resazurin	–	72 h, promastigote	IC50	91.5 µM
Cc1ccc2nc(-c3ccc(N(C)C)cc3)[nH]c2c1	Enterococcus faecalis	microbial growth, broth dilution	ATCC29212	–	MIC	64 µg/mL
Cc1nc2ccc(Cl)cn2c1C(=O)N1CCN(Cc2cn(-c3ccc(Br)cc3)nn2)CC1	Leishmania major	parasite growth, resazurin	–	72 h, promastigote	IC50	33.6 µM
O=C(O)c1cn(C2CC2)c2cc(N3CCNCC3)c(F)cc2c1=O	Enterococcus faecalis	microbial growth, broth dilution	ATCC29212	–	MIC	8 µg/mL
C[C@@H](c1ncncc1F)[C@](O)(Cn1cncn1)c1ccc(F)cc1F	Acanthamoeba griffini	parasite growth, resazurin	–	96 h	IC50	0.29 µM
C[C@@H]1[C@H](O)[C@@H](C)/C=C/C=C/C=C/C=C/C=C/C=C/C=C/[C@H](O[C@@H]2O[C@H](C)[C@@H](O)[C@H](N)[C@@H]2O)C[C@@H]2O[C@](O)(C[C@@H](O)C[C@@H](O)[C@H](O)CC[C@@H](O)C[C@@H](O)CC(=O)O[C@H]1C)C[C@H](O)[C@H]2C(=O)O	Aspergillus fumigatus	microbial killing	ATCC204305	–	MFC	2.57 µM (≈ 2.37 µg/mL)
Cc1nc2ccc(Cl)cn2c1C(=O)N1CCN(Cc2cn(-c3ccc([N+](=O)[O-])cc3)nn2)CC1	Leishmania major	parasite growth, resazurin	–	72 h, promastigote	IC50	> 250 µM
CC1=NN(CNc2ccc(C(=O)O)cc2)C(=O)C1=NNn1c(-c2ccccc2)nc2ccccc2c1=O	Aspergillus fumigatus	microbial growth, broth dilution	–	–	MIC	50.5 µM
COc1ccc(-c2nc3ccccc3[nH]2)cc1O	Enterococcus faecalis	microbial growth, broth dilution	ATCC29212	–	MIC	64 µg/mL
CC1=NN(CNc2ccc(O)cc2)C(=O)C1=NNn1c(-c2ccccc2)nc2ccccc2c1=O	Aspergillus fumigatus	microbial growth, broth dilution	–	–	MIC	53.5 µM
CCCCCCCCCc1cn(CCN2CCN(C(=O)c3c(C)nc4cc(C)ccn34)CC2)nn1	Leishmania major	parasite growth, resazurin	–	72 h, promastigote	IC50	38.5 µM
Fc1ccc(-c2nc3ccccc3[nH]2)cc1	Enterococcus faecalis	microbial growth, broth dilution	ATCC29212	–	MIC	256 µg/mL
